According to ChEMBL document CHEMBL3045020, “Insect antifeedant activity of flavones and chromones against Spodoptera litura” (2003):

test system: Spodoptera litura; assay: Antifeedant activity against Spodoptera litura F. by choice leaf disk assay; type: functional
Method in brief: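 Antifeedant value calculated from the rate of leaf consumption. A straight line was fitted to the bioassay points to obtain the ED50.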

Row | SMILES | ED50 [umol/cm2]
1 | COc1cc2oc(C)cc(=O)c2c(OC)c1OC | 0.41
2 | COc1ccc2c(=O)cc(C)oc2c1 | >10
3 | COc1cc(OC)c2c(=O)cc(C)oc2c1 | >10
4 | Cc1ccc2c(=O)cc(C)oc2c1 [2,7-DIMETHYLCHROMONE] | 0.102
5 | COc1ccc(-c2oc3c(OC)c(OC)c(OC)c(O)c3c(=O)c2OC)cc1 [5-HYDROXYAURANETIN] | 0.11
6 | O=c1cc(-c2ccccc2)oc2ccc(O)cc12 [6-HYDROXYFLAVONE] | >10
7 | COc1ccc2oc(-c3ccccc3)cc(=O)c2c1 [6-METHOXYFLAVONE] | 0.15
8 | Cc1ccc2oc(-c3ccccc3)cc(=O)c2c1 [6-METHYLFLAVONE] | 0.035
9 | O=c1cc(-c2ccccc2)oc2cc(O)ccc12 [7-HYDROXYFLAVONE] | >10
10 | COc1ccc2c(=O)ccoc2c1 [7-METHOXYCHROMONE] | 0.096
11 | COc1ccc2c(=O)cc(-c3ccccc3)oc2c1 [7-METHOXYFLAVONE] | 0.059
12 | O=c1cc(-c2ccc(O)cc2)oc2cc(O)cc(O)c12 [APIGENIN] | >10
13 | O=c1cc(-c2ccccc2)oc2cc(O)c(O)c(O)c12 [BAICALEIN] | 0.96
14 | O=c1ccoc2ccccc12 [CHROMONE] | 0.168
15 | O=c1cc(-c2ccccc2)oc2cc(O)cc(O)c12 [CHRYSIN] | 2.5
16 | O=c1cc(-c2ccccc2)oc2ccccc12 [FLAVONE] | 0.11
17 | COc1cc(O)c2c(=O)cc(-c3ccccc3)oc2c1O [ISOWOGONIN] | >10
18 | O=c1cc(-c2ccc(O)c(O)c2)oc2cc(O)cc(O)c12 [LUTEOLIN] | >10
19 | COc1cc2oc(-c3ccccc3)cc(=O)c2c(O)c1OC [MOSLOFLAVONE] | >10
20 | COc1ccc(-c2cc(=O)c3c(OC)c(OC)c(OC)c(OC)c3o2)cc1OC [NOBILETIN] | 5.6
21 | O=c1cc(-c2ccccc2)oc2c(O)c(O)cc(O)c12 [NORWOGONIN] | 1.52
22 | COc1c(O)cc2oc(-c3ccccc3)cc(=O)c2c1O [OROXYLIN A] | >10
23 | COc1ccc(-c2cc(=O)c3c(OC)c(OC)c(OC)c(OC)c3o2)cc1 [TANGERETIN] | 0.28
24 | COc1c(O)cc(O)c2c(=O)cc(-c3ccccc3)oc12 [WOGONIN] | 2
